Results of several laboratories.
Lines come from different studies, so protocols differ.
Target: Fibroblast growth factor receptor 4 (FGFR4, Homo sapiens, UniProt P22455)

| Structure (SMILES) | observed | mode | technique | concentration | quantity | result |
| --- | --- | --- | --- | --- | --- | --- |
| CC(C)(C)c1cc(C=C(C#N)C#N)cc(Br)c1O | enzyme activity | inhibitor |  | 0.5 µM | remaining activity | 98% |
| Cn1cncc1[C@](O)(COc1ccc(C#N)cc1-c1ccc(OC(F)(F)F)cc1)c1ccc(C#N)cc1 | cell-free assay |  | competition with immobilised ligand | 1 µM | remaining binding | 100% |
| Cn1cc(-c2cc(F)cc(N3CCn4c(cc5c4CCCC5)C3=O)c2CO)cc(Nc2ccc(N3CCN(C4COC4)CC3)cn2)c1=O | enzyme activity | inhibitor |  | 0.1 µM | inhibition | 2% |
| C#Cc1n[nH]c2c(-c3cn([C@@H](C)c4ccccn4)c(=O)[nH]c3=O)cc(F)cc12 | enzyme activity | inhibitor |  | 0.1 µM | inhibition | 7.2% |
| Nc1ncc(-c2nc(N3CCOCC3)nc(N3CCOCC3)n2)c(C(F)F)n1 | cell-free assay |  | competition with immobilised ligand | 10 µM | remaining binding | 100% |
| O=c1[nH]c2ccccc2n1C1CCN(Cc2ccc(-c3[nH]c4cc5ncnc5cc4nc3-c3ccccc3)cc2)CC1 | cell-free assay |  |  | 0.5 µM | remaining signal | 97.2% |
| COc1cc(Nc2ncc(F)c(Nc3ccc4c(n3)NC(=O)C(C)(C)O4)n2)cc(OC)c1OC | binding |  | competition with immobilised ligand | 10 µM | inhibition | 97% |
| COc1ncccc1-c1cnn2ccc(N3CCN(C(=O)OC(C)C)CC3)nc12 | binding |  | competition with immobilised ligand | 1 µM | remaining binding | 60% |
| Cc1nn(C)cc1-c1nc2c(N3CCN(Cc4ccc(Cl)cc4)CC3)c(Cl)cnc2[nH]1 | binding |  | competition with immobilised ligand | 1 µM | remaining binding | 68% |
| C#Cc1n[nH]c2c(-c3cn([C@@H](C)c4ccccc4)c(=O)[nH]c3=O)cc(F)cc12 | enzyme activity | inhibitor |  | 0.1 µM | inhibition | 0% |
| Cn1cc(-c2cccc(N3CCc4c(sc5c4CC(C)(C)C5)C3=O)c2CO)cc(Nc2ccncn2)c1=O | enzyme activity | inhibitor |  | 1 µM | inhibition | -2% |
| COCc1c(-c2cc3cc(C)cc(OC)c3s2)c2c(N)ncnn2c1CN1CCNC(=O)C1 | cell-free assay |  | competition with immobilised ligand | 1 µM | inhibition | 99.9% |
| N#CC1(c2ccccn2)CCN(Cc2cc(C(=O)O)c(=O)n3ccccc23)CC1 | cell-free assay |  | competition with immobilised ligand | 1 µM | remaining binding | 100% |
